Screening data: PubChem, The Scripps Research Institute Molecular Screening Center
A selection: hits, their analogues and other compounds. The true share with any hit is near 2.7%.
OX1R antag-1 – antagonists of human orexin 1 receptor (OX1R) | OX1R-expressing cells, FRET antagonist read-out | O43613 | actives 1.8% (n = 330,000) | inhibition, % at 6.6 µM; in the data active means inhibition mostly above about 38%, no sharp cut-off; inactive means mostly below about 40%;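 further: 0% = agonist challenge alone and 100% = reference antagonist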
Target sequence (O43613 whole entry, looked up): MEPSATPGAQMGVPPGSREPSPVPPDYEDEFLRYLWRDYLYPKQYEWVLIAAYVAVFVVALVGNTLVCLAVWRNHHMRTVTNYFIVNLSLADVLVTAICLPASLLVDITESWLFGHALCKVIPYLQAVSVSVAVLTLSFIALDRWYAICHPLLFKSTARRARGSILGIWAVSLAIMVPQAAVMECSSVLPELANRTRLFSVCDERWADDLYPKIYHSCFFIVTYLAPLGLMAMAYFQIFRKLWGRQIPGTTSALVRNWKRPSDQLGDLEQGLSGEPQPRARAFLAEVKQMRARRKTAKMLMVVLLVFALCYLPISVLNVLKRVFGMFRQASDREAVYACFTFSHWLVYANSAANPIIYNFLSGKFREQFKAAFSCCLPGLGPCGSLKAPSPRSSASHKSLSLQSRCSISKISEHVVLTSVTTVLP
OX1R antag-2 – human HCRTR1 antagonism. CHO/OX1R cells, Fluo-8 calcium fluorescence, orexin A. inhibition, % at 5 µM. actives 0.43% (n = 330,000). AID 434989;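 active means inhibition above its plate's threshold, mean inhibition of all tested compounds on the plate plus 3 SD, cut at about 37% in these data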;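 further: 0% = orexin A challenge wells and 100% = SB-334867-A antagonist wells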
OXTR ag – human OXTR agonism; P30559; CHO-OTR cells, Fluo-8 calcium fluorescence; normalized: DMSO 0%, oxytocin 100%; activation, % at 3 µM; actives 0.32% (n = 320,000);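 active means activation above the mean of all tested compounds plus 3 SD, cutoff set per screening run, cut at about 20% in these data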;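 further: peak over basal fluorescence ratio from a 100 s FLIPR kinetic read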
V1R ag counter – V1a receptor agonism, counter-screen for OXTR agonists. P37288. CHO-V1R cells, Fluo-8 calcium fluorescence, agonist mode; 0% DMSO, 100% 3 nM vasopressin. activation, % at 3 µM. actives 0.25% (n = 320,000);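 active means activation above the mean activation of all tested compounds plus 3 SD, per screening run, cut at about 20% in these data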;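 further: signal is peak over basal fluorescence ratio across a 100 second FLIPR read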
CHO parental Ca – counter-screen: ATP calcium response change in parental CHO cells | actives 0.63% (n = 330,000) | AID 463079 | parental CHO-K1, ATP-induced calcium, Fluo-8 fluorescence | inhibition, % at 5.6 µM;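 active means inhibition above that plate's mean sample inhibition plus 3 SD, cut at about 26% in these data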;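 further: 0% = ATP-challenged DMSO wells and 100% = DMSO wells without ATP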
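Test system: untransfected parental CHO cell line. Compound: one dose, 5.6 µM nominal. Detection: intracellular calcium via Fluo-8 no-wash fluorescent dye. Measure: % inhibition. Benchmarks: ATP-challenged DMSO wells low, unchallenged DMSO wells high.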
OXTR potentiate – potentiators of human oxytocin receptor; P30559; CHO-OTR cells, Fluo-8 calcium fluorescence, potentiator mode; 0% = oxytocin EC15, 100% = EC100; activation, % at 3 µM; actives 0.061% (n = 320,000); AID 2445;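 active means activation above that plate's cutoff, the mean activation of tested compounds plus 3 SD, cut at about 6.6% in these data, passing the limit was not always enough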;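 further: 100% uses oxytocin at 75 nM as the full agonist control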
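System: human OTR in CHO cells; Also added: sub-maximal oxytocin, roughly EC15; Timing: compound 6 min at room temperature before oxytocin, 100 s read; Technique: Fluo-8 intracellular calcium fluorescence, ex 470-495, em 515-575 nm; Controls: oxytocin EC15 low and EC100 high; Replication: singlicate.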
* marks the source's active call; other numbers are inactive results.

SMILES	OX1R antag-1	OX1R antag-2	OXTR ag	V1R ag counter	CHO parental Ca	OXTR potentiate
Cc1ccc(CN2CCN(C(=O)C3CCCO3)CC2)cc1 (stereo unspecified)	7	-11	2	0	-9	4
COc1ccc(NC(=O)c2cc3c(=O)n(C)c4ccccc4c3n2C)cc1OC	43*	-21	0	1	-11	-6
O=C(Nc1ncc(Cc2ccc(SC(F)F)cc2)s1)c1ccc(OC(F)F)cc1	29	61*	23*	25*	23	-8
Cc1cccnc1CN1CCN(C(=O)c2cc(COc3ccc4ncccc4c3)on2)CC1	53	49*	12	10	60*	-27
C#Cc1ccc(CN2CCC(Oc3ccc(C(=O)NCc4ccccn4)cc3)CC2)cc1	5	-11	2	3	-14	0
O=C(/C=C/c1ccc([N+](=O)[O-])cc1)NCC1CCCO1 (stereo unspecified)	59*	-12	0	0	-12	-9
CCC(=O)Nc1ccc(NC(=O)c2oc3ccccc3c2C)cc1	47*	-14	1	1	-10	0
CC1(C)C(=O)OC(c2ccc([N+](=O)[O-])cc2)C(C)(C)C1=O (stereo unspecified)	-2	-4	2	1	11	-4
CCn1c2ccccc2c2cc(NC(C)=O)ccc21	32	-10	0	0	-9	-7
O=C(N/N=C/c1cccnc1)c1ccc([N+](=O)[O-])cc1Cl	35*	-17	0	0	-5	-4
O=C(CNC(=O)c1ccccc1)N/N=C/c1ccccc1Cl	8	-27	-1	0	-9	-9
CCCN(CCC)CCCNC(=O)C1CCN(S(=O)(=O)c2cccc3nsnc23)CC1	40*	-2	0	0	-1	-6
O=C(CNC(=O)c1cc(Cl)cc([N+](=O)[O-])c1)OCC(=O)N1CCCCC1	41*	-6	2	0	-17	0
CC1CCCCN1C(=O)CCS(=O)(=O)c1cccc2nonc12 (stereo unspecified)	71*	-1	0	1	14	-9
N#Cc1cc(N2CCCCC2)c([N+](=O)[O-])cc1C#N	34	-8	-1	1	-13	-9
COCCNC(=O)CCN1N=C(c2ccccc2)CCC1=O	9	-14	1	0	-8	-7
Cc1ccc(OCCOC(=O)C2CCN(S(=O)(=O)c3ccc(C)c(C)c3)CC2)cc1	16	-5	3	2	29*	-5
CS(=O)(=O)c1cccc(NC(=O)C2CCCN2S(=O)(=O)c2ccc(F)cc2)c1 (stereo unspecified)	55*	20	5	2	-3	-4
CCC1SC(N)=NC1=O (stereo unspecified)	7	0	1	0	7	-5
CSc1sc(-c2n[nH]c(=S)n2C)c2c1C=CCC2	18	-36	-2	-1	-43	1
O=C(CCN1C(=O)[C@@H]2Cc3ccccc3CN2C1=O)NCc1ccccc1Cl	6	-41	2	4	-12	-5
Cc1ccc(S(=O)(=O)N2CCCCC2)cc1NC(=O)CCc1nc2ccccc2c(=O)[nH]1	14	-26	0	-1	-12	-5
CN(C)S(=O)(=O)c1ccc(NC(=O)N2CCN(c3cccc(C(F)(F)F)c3)CC2)cc1	34	48*	19	13	39*	-22
O=C(COC(=O)c1cnccn1)c1ccc([N+](=O)[O-])cc1	44*	-1	0	-2	-6	-4
CCN(Cc1ccccc1)c1ccc(N=Nc2nn(C)c(C)c2[N+](=O)[O-])cc1	29	-15	-3	-2	-2	-5
Cc1cc(C)cc(-n2cccc2/C=C2/C(=N)N3C(=NC2=O)SN=C3S(C)(=O)=O)c1	51*	-5	-1	0	-1	-2
Cc1ccc(C)c(N2CCN(C(=O)CCS(=O)(=O)c3ccc4c(c3)NC(=O)CO4)CC2)c1	24	66*	15	17	57*	-14
